The full list was thinned out, with hits kept by preference.
Dynein transport: blocks dynein driven cargo transport along microtubules | hit rate 0.47% among 220,000 | AID 1381 | 3617.4 mouse cells, GR-EGFP nuclear translocation imaging; test concentration mostly 20 µM; stimulated with dexamethasone, 1 µM; stronger effect = lower value | z-score, hits read low;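 active = plate z-score of nuclear minus cytoplasmic receptor signal below a set negative limit, without overly bright fluorescence or cell loss, cut at about -3.5 in these data, passing the limit was not always enough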;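 also: z-score of nuclear minus cytoplasmic ring GR-EGFP intensity difference per well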
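Medium: Induction medium lacking tetracycline, stripped serum | Probe or stimulus: 1.0 µM final dexamethasone stimulus | Schedule: 48 h induction, then 1 h compound, then 30 min agonist, 37 °C | Signal: Automated 10x imaging of fixed Hoechst-stained cells | Evaluation: Per-cell GR-EGFP intensity, nucleus versus surrounding cytoplasmic ring, well-averaged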
CHOP inh: blocks CHOP induction under ER stress; CHO-K1 CHOP-promoter luciferase, tunicamycin-induced, 15-18 h; AID 2732; hit rate 3.8% among 220,000; inhibition, % at 10 µM;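 active = compounds that reduced the stress-induced luciferase reporter signal by more than about 70% of percent inhibition, limit read from the data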;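 also: 0% = tunicamycin plus vehicle and 100% = wells without tunicamycin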
UPR CHOP act: activators of apoptotic arm of unfolded protein response (CHOP). CHO-CHOP luciferase reporter, UPR activation, luminescence; percent of tunicamycin response over DMSO baseline. activation, % at 10 µM. hit rate 0.34% among 330,000. AID 449763;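 active = at 10 µM dose, activation of 40% or more, normalized to positive control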;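 also: 100% = tunicamycin at 10 µg/mL and 0% = DMSO alone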
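assay system = CHO CHOP reporter cells | amount = 500 CHO-CHOP cells per well | buffer or medium = F12 with 10% FBS | incubation = 16-18 h cell attachment, then 6 h compound exposure, 37 °C | detection = luminescence read with Steady-Glo | read-out = percent activation relative to tunicamycin control | controls = tunicamycin high control, DMSO low control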
Lmaj promast: inhibitors of Leishmania major promastigote growth | hit rate 9% among 200,000 | Leishmania major promastigotes, resazurin fluorescence viability | AID 1063 | inhibition, % at 10 µM; in the data active = inhibition above about 50%;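 also: promastigotes grown with compound for 44 hours at 28 °C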
UPR XBP1 act: activators of adaptive arm of unfolded protein response (XBP1); CHO-XBP1 luciferase reporter, IRE1-XBP1 UPR activation, luminescence; percent of tunicamycin response, DMSO as zero; activation, % at 20 µM; hit rate 0.33% among 330,000; AID 463104;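 active = versus positive control, 20 µM dose yields 30% or more activation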;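 also: 100% = tunicamycin at 10 µg/mL and 0% = DMSO only wells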
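assay system = CHO-XBP1 luciferase reporter cells | amount = 1000 cells/well | buffer or medium = F12 plus 10% FBS | compound dosing = single point, 20 µM final compound, 1% DMSO | incubation = 16-18 h cell attachment at 37 °C, then 6 h compound exposure | detection = Steady-Glo luminescence read | controls = tunicamycin 10 µg/mL and vehicle-only wells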
T cruzi repl: T. cruzi replication inhibition; T. cruzi beta-gal in NIH3T3, luminescence, 90 h; inhibition, % (no concentration beside the values); hit rate 1.4% among 300,000; AID 1885;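 active = mean inhibition across valid replicates above about 55%, limit read from the data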;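 also: signal also drops with host cell toxicity which is not excluded here; 0% = plate median of DMSO wells and 100% = zero luminescence signal; higher percent means less beta-gal luminescence so fewer parasites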
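Assay system: NIH/3T3 fibroblasts plus reporter T. cruzi. Amount: NIH/3T3 cells, 5,000 per well. Buffer or medium: DMEM, 2% fetal bovine serum. Doses: compound pinned at 50 nL/well, DMSO. Schedule: ≥90 h infection period, 3 h prior cell attachment. Signal: luminescent β-galactosidase signal after 60 min lysis. Read-out: parasite load inhibition, %.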
* marks the source's active call; other numbers are inactive results; . = not tested or not shown.

SMILES | Dynein transport | CHOP inh | UPR CHOP act | Lmaj promast | UPR XBP1 act | T cruzi repl
O=C(COC(=O)/C=C/c1cccc(Br)c1)NC1CCCC1 | . | . | -1 | . | -1 | .
COc1ccc(NC(=O)N(C)C[C@H]2Oc3ccc(NC(=O)CCN4CCOCC4)cc3C(=O)N([C@H](C)CO)C[C@@H]2C)cc1 | . | . | -1 | . | -2 | .
CCOC(=O)c1c(C)[nH]c(C)c1C(=O)CSc1nc2ccccc2c(=O)n1-c1ccc(Cl)cc1 | 2.2 | 22 | 6 | 11 | -1 | 38
c1ccc(CN2CCN(c3nc(-c4ccccc4)nc(-n4ccnc4)n3)CC2)cc1 | 1.3 | 55 | 1 | -15 | -2 | 60*
Cc1cc(C)nc(/N=C(\N)Nc2ccccc2-c2ccccc2)n1 | -0.78 | 8 | -1 | 96* | -1 | 24
Cc1ccc(OCCNC(=O)CCc2ccccc2)cc1C | . | . | 2 | . | -2 | 6
CCCC[n+]1ccn(C2=C([O-])c3ccccc3C(=O)/C2=N\S(=O)(=O)c2ccccc2)c1 | -0.044 | -3 | -2 | 38 | -4 | 1
Cn1c(NCc2ccco2)nc2c1c(=O)n(Cc1ccc(Br)cc1)c(=O)n2C | 3 | 89* | -1 | 2 | -8 | 1
COc1ccccc1N1CCNC(C)C1=O (configuration not stated) | . | . | 1 | . | 0 | -10
O=[N+]([O-])c1ccccc1Oc1ccc(S(=O)(=O)N2CCOCC2)cc1 | . | . | 1 | . | -2 | .
Cc1ccc(CNC(=O)c2ccc(OCC3CCCO3)cc2)cc1 (configuration not stated) | -0.17 | 1 | 1 | 68* | 0 | -11
Cc1ccc(C(=O)N2CCN3C(=O)c4ccccc4C23c2ccc(Cl)cc2)cc1 (configuration not stated) | -0.39 | -90 | -2 | 94* | -6 | 18
CCn1c(SCC(=O)O)nnc1-c1ccc(S(=O)(=O)N2CCCC2)cc1 | . | . | 0 | . | -4 | -16
N#CC1=C(N)OC2=C(CCc3ccccc32)C1c1ccccc1Cl (configuration not stated) | 0.13 | 87* | 4 | 15 | 8 | 2
S=C(NN=C1C2CC3CC(C2)CC1C3)Nc1ccccc1 | -0.95 | -48 | 4 | 99* | -4 | 8
CCOC(=O)N1CCN(S(=O)(=O)/C=C/c2ccccc2)CC1 | -0.18 | 44 | 0 | -7 | 1 | 1
CC(C(=O)NC1CCCc2ccccc21)N1CCN(Cc2ccc3c(c2)OCO3)CC1 (configuration not stated) | -0.91 | 3 | 2 | 86* | 2 | 21
CC(C)Oc1ccc(CCN=C(N)N=C(N)N)cc1Cl | 0.86 | -1 | -1 | 81* | -2 | -7
O=C(Nc1sc2c(c1C(=O)c1ccc(Cl)cc1)CCCC2)c1cccnc1 | 0.18 | 79* | 2 | 9 | -4 | 34
Cc1ccc(SCc2nc3ccccc3n2CC(=O)Nc2c(C)cccc2C)cc1 | 0.022 | 90* | -1 | 6 | -2 | 21
COC(=O)c1ccc(CN2CCc3ccccc32)cc1 | . | . | 3 | . | -2 | 10
CCC(=O)Nc1c(C)nn(-c2ccc(C)c(C)c2)c1C | -0.0024 | -23 | 3 | -5 | -2 | -9
CC(C)(CNS(=O)(=O)c1ccc2ccccc2c1)N1CCOCC1 | . | . | 0 | . | -1 | .
Cc1ccc(NS(=O)(=O)c2cc(NC(=O)c3ccc4c(c3)NC(=O)CS4)ccc2C)c(C)c1 | -0.089 | 24 | -2 | 64* | 2 | 16
COC(=O)c1c(NC(=O)CCCC(=O)O)sc(C)c1C | -0.008 | 6 | 0 | -8 | 0 | -8
COc1ccc(S(=O)(=O)/N=C2\C=C(Nc3ccc(O)cc3)C(=O)c3ccccc32)cc1 | . | . | -2 | . | -7 | 67*
C[C@H](CO)N1C[C@H](C)[C@@H](CN(C)S(=O)(=O)c2cn(C)cn2)Oc2ccc(NC(=O)NC3CCCCC3)cc2C1=O | . | . | 0 | . | 1 | .
O=C(C/C=N\OCc1ccc(Cl)cc1Cl)Nc1ccccc1 | -0.28 | 61 | -2 | 3 | -4 | 5
Cn1nnnc1SCC(=O)NC1CCCc2ccccc21 (configuration not stated) | -0.76 | 21 | 2 | -3 | 0 | -2
O=C(NC(=S)Nc1ccc(Cl)cn1)c1cc([N+](=O)[O-])ccc1N1CCOCC1 | . | . | 1 | . | -1 | -1

Compound activity from PubChem BioAssay.
